Measured values reported in ChEMBL document CHEMBL2069288, “Virtual screening leads to the discovery of novel non-nucleotide P2Y₁ receptor antagonists” (Bioorg Med Chem, 2012).

Legend:
[1] = target: T1, P2Y purinoceptor 1 (Homo sapiens, UniProt P47900); assay: Displacement of [125I]MRS2500 from human P2Y1R expressed in Sf9 cell membrane at 20 uM
Method in brief: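 Binding screen used hP2Y1R-expressing Sf9 cell membranes and about 0.2 nM [125I]MRS2500. Each test compound was applied at 20 µM, and the value is percent inhibition of specific radioligand binding.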

[2] = target: T1, P2Y purinoceptor 1; assay: Antagonist activity at human P2Y1R expressed in human 1321N1 cells assessed as inhibition of 2-MeSADP-induced increase in intracellular calcium mobilization at 10 uM; format: functional, cell-based
Method in brief: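 hP2Y1R-expressing 1321N1 cells were kept in DMEM with 5% FBS and geneticin, grown overnight to about 60–80% confluency, and loaded with Calcium 4 dye for 1 h at room temperature without washing. Test compound at 10 µM was added 20 min before 2-MeSADP (30 nM; curves 10−9–10−5 M). Read-out was fluorescence (ex 485/em 525 nm), peak minus basal, in triplicate.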

[3] = target: T1, P2Y purinoceptor 1; assay: Displacement of [125I]MRS2500 from human P2Y1R expressed in Sf9 cell membrane
Method in brief: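 Competition binding used membranes of Sf9 insect cells expressing hP2Y1R, with [125I]MRS2500 at approximately 0.2 nM.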

[4] = target: T1, P2Y purinoceptor 1; assay: Antagonist activity at human P2Y1R expressed in human 1321N1 cells assessed as inhibition of 2-MeSADP-induced increase in intracellular inositol phosphate generation; format: functional, cell-based
Method in brief: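 In 1321N1 cells stably expressing hP2Y1R, cells were labeled 18–24 h at 37°C with 2-[3H]myo-inositol in inositol-free DMEM. Agonist-stimulated [3H]inositol phosphate accumulation was measured over 10 min at 37°C with 10 mM LiCl. Total inositol phosphates were separated by anion-exchange chromatography. IC50 is the mean of 3 independent concentration-effect curves.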

T1 sequence (P47900 whole entry): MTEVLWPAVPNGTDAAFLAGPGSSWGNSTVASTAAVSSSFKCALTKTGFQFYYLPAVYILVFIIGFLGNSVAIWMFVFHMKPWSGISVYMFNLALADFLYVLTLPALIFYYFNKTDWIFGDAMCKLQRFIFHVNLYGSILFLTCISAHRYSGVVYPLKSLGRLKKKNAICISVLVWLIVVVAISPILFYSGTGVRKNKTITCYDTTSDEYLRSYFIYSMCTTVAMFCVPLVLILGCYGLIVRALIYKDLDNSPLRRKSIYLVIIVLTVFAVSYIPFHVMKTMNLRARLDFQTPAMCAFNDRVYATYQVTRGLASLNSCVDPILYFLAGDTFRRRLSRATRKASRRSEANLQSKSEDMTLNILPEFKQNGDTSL

Row | inhibition [1] | inhibition [2] | Ki [3] | IC50 [4] | SMILES
1 | < 10% | 11.3% |  |  | Cc1noc(NS(=O)(=O)c2ccc(NC(=O)Nc3ccc(F)c(F)c3)cc2)c1C
2 |  |  | 10 µM |  | CCc1nnc(NS(=O)(=O)c2ccc(NC(=O)Nc3ccc(C(F)(F)F)cc3)cc2)s1
3 |  | 36.8% | 13 µM | 0.14 µM | Cc1noc(NS(=O)(=O)c2ccc(NC(=O)Nc3ccc(Cl)c(Cl)c3)cc2)c1C
4 |  | 31.3% | 42 µM |  | Cc1noc(NS(=O)(=O)c2ccc(NC(=O)Nc3ccc(F)c(Cl)c3)cc2)c1C
5 | 20% |  |  |  | Cn1nnc2c(Cc3ccc(S(N)(=O)=O)cc3)ncnc21
6 | 20% |  |  |  | O=C(CSC1=NC(=O)N(CCCN2CCOCC2)C2CCCC12)Nc1ccc2c(c1)OCO2 (configuration not stated)
7 |  |  | 6 µM |  | COc1cc(NS(=O)(=O)c2ccc(NC(=O)Nc3cccc(Cl)c3)cc2)nc(OC)n1
8 |  | 10.2% | ≥ 100 µM |  | Cc1noc(NS(=O)(=O)c2ccc(NC(=O)Nc3cc(F)cc(F)c3)cc2)c1C
9 | 40% |  |  |  | CN(C)CCCN(C(=O)c1ccco1)c1nc2cc3c(cc2s1)OCO3
10 | < 10% | 9.1% |  |  | COc1ccc(NC(=O)Nc2ccc(S(=O)(=O)Nc3onc(C)c3C)cc2)cc1OC
11 | 20% |  |  |  | COc1ccc(S(=O)(=O)NCC(c2ccc3c(c2)OCO3)N2CCN(C)CC2)cc1OC (configuration not stated)
12 | 20% |  |  |  | COc1ccc(S(=O)(=O)Nc2ccc3c(c2)C(=O)Nc2ccccc2O3)cc1OC
13 |  | 21.7% | ≥ 100 µM |  | Cc1noc(NS(=O)(=O)c2ccc(NC(=O)Nc3cccc(Cl)c3)cc2)c1C
14 | 30% |  |  |  | CC1=C2C(=O)NC(SCC(=O)Nc3ccc(S(=O)(=O)NCCCC(=O)O)cc3)=NC2SC1C(=O)O (configuration not stated)
15 |  | 32.7% | 45 µM |  | Cc1noc(NS(=O)(=O)c2ccc(NC(=O)Nc3ccc(C(F)(F)F)cc3)cc2)c1C
16 | < 10% | 9.4% |  | 0.13 µM | Cc1ccc(NC(=O)Nc2ccc(S(=O)(=O)Nc3onc(C)c3C)cc2)cc1C
17 | 20% |  |  |  | Cc1cc(NC(=O)CSc2ccc3nnc(CCNS(=O)(=O)c4ccccc4)n3n2)no1
18 | 20% |  |  |  | Cn1c(=O)[nH]c(=O)c2nc(NCCCO)n(CC(O)COc3ccccc3)c21 (configuration not stated)
19 | < 10% | < 5% |  |  | Cc1noc(NS(=O)(=O)c2ccc(NC(=O)Nc3ccccc3)cc2)c1C
20 |  | 17.6% | 27 µM |  | Cc1noc(NS(=O)(=O)c2ccc(NC(=O)Nc3cc(Cl)cc(Cl)c3)cc2)c1C
